Consider 28 compounds from ChEMBL document CHEMBL1909567, “Synthesis and structure-activity relationship studies in translocator protein ligands based on a pyrazolo[3,4-b]quinoline scaffold” (J Med Chem, 2011).

One assay addresses Translocator protein (Rattus norvegicus, UniProt P16257). The experiment in a line: Displacement of [3H]PK11195 from TSPO in Sprague-Dawley rat brain homogenates after 90 mins by liquid scintillation spectrometry. The class given is tissue-based. Background: In a radioligand displacement assay an active substance lowers the binding of a labelled ligand.
Assay [1] deals with Rattus norvegicus. The experiment in a line: Antinociceptive activity in rat peripheral mononeuropathy model assessed as decrease in right paw pressure at 5 mg/kg, po after 15 mins by analgesimetry (reference value: 34.8 +/- 3.7 g). The assay is classed as functional.
Assay [2] has as its system Rattus norvegicus. The experiment in a line: Antinociceptive activity in rat peripheral mononeuropathy model assessed as decrease in left paw pressure at 5 mg/kg, po after 45 mins by analgesimetry (reference value: 63.0 +/- 2.4 g). The assay is classed as functional.
Assay [3] concerns Rattus norvegicus. The experiment in a line: Antinociceptive activity in rat peripheral mononeuropathy model assessed as decrease in right paw pressure at 50 mg/kg, po after 30 mins by analgesimetry (reference value: 31.3 +/- 2.8 g). The class given is functional.
Assay [4] has as its system Mus musculus. The experiment in a line: Antianxiety activity in mouse assessed as increase in time spent in illuminated area at 30 mg/kg, po after 30 mins by light/dark box test (reference value: 116.4 +/- 7.5 sec). The assay is classed as functional. In short, it runs like this: (§1)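 Male mice, housed 15 per cage, placed in the test room 24 h before testing for acclimatization. Drugs were given po in 1% carboxymethylcellulose at 10 mL/kg, 30 min before the light/dark box test. Time spent in the light box (s) was recorded. Values are mean ± SEM of at least 8 mice per group. ANOVA with Fisher's PLSD was used against vehicle.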

For assay [5], the system named is Rattus norvegicus. The experiment in a line: Antinociceptive activity in rat peripheral mononeuropathy model assessed as decrease in right paw pressure at 5 mg/kg, po after 30 mins by analgesimetry (reference value: 31.3 +/- 2.8 g). The class given is functional.
Assay [6] has as its system Rattus norvegicus. The experiment in a line: Antinociceptive activity in rat peripheral mononeuropathy model assessed as decrease in left paw pressure at 5 mg/kg, po after 15 mins by analgesimetry (reference value: 63.5 +/- 2.8 g). The assay is classed as functional.
For assay [7], the system named is Rattus norvegicus. The experiment in a line: Antinociceptive activity in rat peripheral mononeuropathy model assessed as decrease in right paw pressure at 5 mg/kg, po after 45 mins by analgesimetry (reference value: 32.9 +/- 2.6 g). The assay is classed as functional.
For assay [8], the system named is Mus musculus. The experiment in a line: Antianxiety activity in mouse assessed as increase in time spent in illuminated area at 3 mg/kg, po after 30 mins by light/dark box test (reference value: 116.4 +/- 7.5 sec). The assay is classed as functional. The procedure, abridged: as §1
The subject of assay [9] is Rattus norvegicus. The experiment in a line: Antinociceptive activity in rat peripheral mononeuropathy model assessed as decrease in left paw pressure at 5 mg/kg, po after 30 mins by analgesimetry (reference value: 59.65 +/- 2.6 g). The assay is classed as functional.
Assay [10] deals with Rattus norvegicus. The experiment in a line: Antinociceptive activity in rat peripheral mononeuropathy model assessed as decrease in right paw pressure at 50 mg/kg, po after 45 mins by analgesimetry (reference value: 32.9 +/- 2.6 g). The class given is functional.
The subject of assay [11] is Rattus norvegicus. The experiment in a line: Antinociceptive activity in rat peripheral mononeuropathy model assessed as decrease in left paw pressure at 50 mg/kg, po after 45 mins by analgesimetry (reference value: 63.0 +/- 2.4 g). The assay is classed as functional.
The test system of assay [12] is Rattus norvegicus. The experiment in a line: Antinociceptive activity in rat peripheral mononeuropathy model assessed as decrease in left paw pressure at 50 mg/kg, po after 15 mins by analgesimetry (reference value: 63.5 +/- 2.8 g). The assay is classed as functional.
The subject of assay [13] is Rattus norvegicus. The experiment in a line: Antinociceptive activity in rat peripheral mononeuropathy model assessed as decrease in right paw pressure at 50 mg/kg, po after 15 mins by analgesimetry (reference value: 34.8 +/- 3.7 g). The class given is functional.
In assay [14] the test system is Mus musculus. The experiment in a line: Antianxiety activity in mouse assessed as increase in time spent in illuminated area at 10 mg/kg, po after 30 mins by light/dark box test (reference value: 116.4 +/- 7.5 sec). The class given is functional. In short, it runs like this: as §1
Assay [15] relates to Rattus norvegicus. The experiment in a line: Antinociceptive activity in rat peripheral mononeuropathy model assessed as decrease in left paw pressure at 50 mg/kg, po after 30 mins by analgesimetry (reference value: 59.65 +/- 2.6 g). The class given is functional.
Assay [16] has as its system Mus musculus. The experiment in a line: Antianxiety activity in mouse assessed as increase in time spent in illuminated area at 1 mg/kg, po by light/dark box test (reference value: 116.4 +/- 7.5 sec). The class given is functional. In short, it runs like this: as §1

Sequence of Translocator protein (P16257 whole entry, looked up): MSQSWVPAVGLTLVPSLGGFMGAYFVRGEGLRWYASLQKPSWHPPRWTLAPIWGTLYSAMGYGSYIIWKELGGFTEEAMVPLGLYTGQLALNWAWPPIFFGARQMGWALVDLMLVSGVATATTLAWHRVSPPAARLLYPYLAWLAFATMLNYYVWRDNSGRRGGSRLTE

Turning to `CCCCN(C)C(=O)Cn1c2nc3ccccc3c(C)c2c(=O)n1-c1ccccc1`, the IC50 (usually the concentration needed to halve the response being measured) on Translocator protein worked out at 0.065 µM.

On to `CCN(CC)C(=O)Cn1c2nc3ccccc3c(C)c2c(=O)n1-c1ccccc1`, for which, at Translocator protein, the IC50 worked out at 0.18 µM.

The compound `Cc1c2ccccc2nc2c1c(=O)n(-c1ccccc1)n2CC(=O)N(C(C)C)C(C)C` returned an IC50 at Translocator protein of 1.39 µM.

On to `CCCN(CCC)C(=O)Cn1c2nc3ccccc3c(C)c2c(=O)n1-c1ccccc1`, for which the IC50 at Translocator protein amounted to 0.09 µM. Against the preceding compound, the IC50 is about 15-fold lower.

On Translocator protein, `CCCCN(CCCC)C(=O)Cn1c2nc3ccccc3c(C)c2c(=O)n1-c1ccccc1` returned an IC50 of 0.152 µM.

`Cc1c2ccccc2nc2c1c(=O)n(-c1ccccc1)n2CC(=O)N(C)c1ccccc1` returned an IC50 at Translocator protein of 0.117 µM.

Regarding `Cc1c2ccccc2nc2c1c(=O)n(-c1ccccc1)n2CC(=O)N(C)c1ccc(Cl)cc1`, the Activity in the assay with Rattus norvegicus [1] amounted to 39.2 g; in the assay with Rattus norvegicus [2], 61.4 g; with Rattus norvegicus [3], 44 g; with Rattus norvegicus [5] it was 35.9 g; in the assay on Rattus norvegicus [6] it was 57.8 g; in the assay on Rattus norvegicus [7] it was 33.4 g. Besides, the Activity came to 63.6 g with Rattus norvegicus [9]; 37 g with Rattus norvegicus [10]; 59 g in the assay on Rattus norvegicus [11]; 61 g in the assay on Rattus norvegicus [12]; 48.1 g in the assay on Rattus norvegicus [13]; 58 g in the assay on Rattus norvegicus [15]. Also, the IC50 on Translocator protein is 0.0018 µM. The Time with Mus musculus [4] was 107.6 s; in the assay on Mus musculus [8], 103.8 s; with Mus musculus [14], 112.3 s.

Turning to `COc1ccc(N(C)C(=O)Cn2c3nc4ccccc4c(C)c3c(=O)n2-c2ccccc2)cc1`, at Translocator protein, the IC50 turned out to be 0.017 µM. In other words, the double-digit nanomolar range.

Consider `Cc1c2ccccc2nc2c1c(=O)n(-c1ccccc1)n2CC(=O)N(C)Cc1ccccc1`, for which the IC50 at Translocator protein worked out at 0.881 µM.

On to `CCN(Cc1ccccc1)C(=O)Cn1c2nc3ccccc3c(C)c2c(=O)n1-c1ccccc1`, for which the IC50 at Translocator protein was determined as 0.22 µM. Compared with the last compound, the IC50 is about 4-fold lower.

With `Cc1c2ccccc2nc2c1c(=O)n(-c1ccccc1)n2CC(=O)N(Cc1ccccc1)C(C)C`, at Translocator protein, the IC50 worked out at 0.304 µM.

`CCCCN(Cc1ccccc1)C(=O)Cn1c2nc3ccccc3c(C)c2c(=O)n1-c1ccccc1` displayed an IC50 at Translocator protein of 0.697 µM.

Compound `Cc1c2ccccc2nc2c1c(=O)n(-c1ccccc1)n2CC(=O)N(Cc1ccccc1)Cc1ccccc1` came in with an IC50 at Translocator protein of 3.46 µM.

`CCCCN(C)C(=O)Cn1c2nc3ccccc3c(C)c2c(=O)n1-c1ccc(F)cc1` displayed a half-inhibitory concentration (IC50) at Translocator protein of 0.11 µM.

In the case of `CCN(CC)C(=O)Cn1c2nc3ccccc3c(C)c2c(=O)n1-c1ccc(F)cc1`, the IC50 on Translocator protein came to 2.27 µM.

Take `CCCN(CCC)C(=O)Cn1c2nc3ccccc3c(C)c2c(=O)n1-c1ccc(F)cc1`: the IC50 on Translocator protein turned out to be 0.087 µM.

For the compound `Cc1c2ccccc2nc2c1c(=O)n(-c1ccc(F)cc1)n2CC(=O)N(C)c1ccc(Cl)cc1`, the Activity in the assay on Rattus norvegicus [1] turned out to be 35.6 g; in the assay with Rattus norvegicus [2], 64.1 g; with Rattus norvegicus [3], 47.2 g; with Rattus norvegicus [5] it was 36.4 g; in the assay on Rattus norvegicus [6], 58.7 g; with Rattus norvegicus [7] it was 36.3 g. The Activity worked out at 57.7 g with Rattus norvegicus [9]; 36.3 g in the assay with Rattus norvegicus [10]; 63.1 g with Rattus norvegicus [11]; 60.7 g in the assay on Rattus norvegicus [12]; 49.4 g with Rattus norvegicus [13]; 59.3 g in the assay with Rattus norvegicus [15]. Moreover, the IC50 at Translocator protein was found to be 0.0068 µM. Moreover, the figures for the Time with Mus musculus [4], with Mus musculus [8] and in the assay on Mus musculus [14] were 111.3 s, 106.8 s and 117.5 s, respectively.

With `CCCCN(C)C(=O)Cn1c2nc3ccccc3c(C)c2c(=O)n1-c1ccc(Cl)cc1`, the IC50 at Translocator protein was 0.144 µM.

`CCCN(CCC)C(=O)Cn1c2nc3ccccc3c(C)c2c(=O)n1-c1ccc(Cl)cc1`: on Translocator protein, the IC50 was found to be 0.09 µM. This IC50 lies about 1.6-fold lower than the previous one.

Take `Cc1c2ccccc2nc2c1c(=O)n(-c1ccc(Cl)cc1)n2CC(=O)N(C)c1ccc(Cl)cc1`: the Activity with Rattus norvegicus [1] was 44.8 g; in the assay with Rattus norvegicus [2], 63.8 g; with Rattus norvegicus [3], 49.4 g; with Rattus norvegicus [5], 35.8 g; in the assay with Rattus norvegicus [6], 61.4 g; with Rattus norvegicus [7], 32.7 g. Further, the Activity with Rattus norvegicus [9] was determined as 58.4 g; with Rattus norvegicus [10], 42.5 g; in the assay on Rattus norvegicus [11] it was 64.8 g; with Rattus norvegicus [12], 62.2 g; in the assay on Rattus norvegicus [13], 56.3 g; with Rattus norvegicus [15], 61.8 g. For the same compound, the IC50 on Translocator protein turned out to be 0.016 µM. Besides, the values for the Time in the assay on Mus musculus [8], in the assay on Mus musculus [14] and in the assay on Mus musculus [16] were 135.2 s, 169 s and 108.9 s, respectively.

As to `CCCCN(C)C(=O)Cn1c2nn(-c3ccccc3)c(=O)c-2c(C)c2ccccc21`, at Translocator protein, the IC50 came to 0.00014 µM. The results for the Time in the assay with Mus musculus [8], in the assay with Mus musculus [14] and in the assay with Mus musculus [16] were 117.4 s, 151.5 s and 103.7 s, respectively.

Turning to `CCN(CC)C(=O)Cn1c2nn(-c3ccccc3)c(=O)c-2c(C)c2ccccc21`, the IC50 on Translocator protein came out at 0.00083 µM. In other words, the sub-nanomolar range.

For `CCCCN(CCCC)C(=O)Cn1c2nn(-c3ccccc3)c(=O)c-2c(C)c2ccccc21`, at Translocator protein, the IC50 was 0.00034 µM.

In the case of `Cc1c2c(=O)n(-c3ccccc3)nc-2n(CC(=O)N(C)c2ccc(Cl)cc2)c2ccccc12`, the IC50 at Translocator protein came to 0.00013 µM.

On to `CCCCN(C)C(=O)Cn1c2nn(-c3ccc(F)cc3)c(=O)c-2c(C)c2ccccc21`, for which the IC50 on Translocator protein worked out at 0.00013 µM.

Take `Cc1c2c(=O)n(-c3ccc(F)cc3)nc-2n(CC(=O)N(C)c2ccc(Cl)cc2)c2ccccc12`: the IC50 at Translocator protein was 0.00028 µM.

For `CCN(Cc1ccccc1)C(=O)Cn1c(=O)n(C)c2cnc(-c3ccccc3)nc21`, the Time was found to be 137.3 s with Mus musculus [8], 162.3 s in the assay with Mus musculus [14] and 110.8 s in the assay on Mus musculus [16].

Regarding `CN1C(=O)CN=C(c2ccccc2)c2cc(Cl)ccc21` [DIAZEPAM], the Time in the assay with Mus musculus [16] came out at 171.63 s.
